# This sample holds only a part of the variants without activity.
# B1: tRNA (parent)
# chain: GUUCCGUUGGCGUAAUGGUAACGCGUCUCCCUCCUAAGGAGAAGACUGCGGGUUCGAGUCCCGUACGGAACG
# Variants of: B1
# Assay: yeast fitness relative to wild type (ratio to wild type); higher = fitter; tRNA-Arg(CCU), competitive growth, 37 C, YPD
# Summary of the method: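 The tRNA-Arg(CCU) gene variants were made by chemical synthesis with a 3% per-site mutation rate at 69 sites and inserted at the native genomic locus of Saccharomyces cerevisiae. After pooling, the strains were competed in YPD at 37°C for 24 hours in six parallel replicates. Gene amplicons from the start population and each end population were read by 100-nucleotide paired-end sequencing, and Darwinian fitness relative to wild type was taken from genotype frequency changes. Genotypes needed ≥ 100 starting reads, and estimates < 0.5 were set to 0.5.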
row,Variant,yeast fitness
1,C4G A14G,0.78
2,U3C C31U A40C,0.654
3,U3C C5G G17A A40C U59C,≤ 0.5
4,G6A C22G G44C A70C,≤ 0.5
5,U8G A14U G18A G50A A57U A70G,≤ 0.5
6,G18A A45U C55A,≤ 0.5
7,C5G U13A A20G U35A A40G,≤ 0.5
8,U2A U16C C30A A69C,0.544
9,A21G C31G A45G,0.938
10,C5A G9C C27A C30U A65G,≤ 0.5
11,C4U A43U C55G G67A,0.804
12,U16C C30U C62U,0.645
13,G6A C11G U35A A37U A70C,≤ 0.5
14,U2C G18A C24A U28A U32C A57C G67U,≤ 0.5
15,C24U A36U C60A,≤ 0.5
16,G6A C30U A42C G48C,≤ 0.5
17,A14G C24G C31U U47C C55A,≤ 0.5
18,U3A C30G C31U G67C,≤ 0.5
19,C24U C29U A42G C55U,≤ 0.5
20,U32C A65G,0.936
21,G63C C66G,0.709

row,Variant,yeast fitness
1,C11A C62G A69U,≤ 0.5
2,C4G C30U G63C,0.628
3,C24G A36G C55A,≤ 0.5
4,C27G A37U A43G,≤ 0.5
5,G12A U19C A21U A69C,0.653
6,C5G G10A G52A A70G,0.564
7,C11G C24G,≤ 0.5
8,G10C A36G A57U,≤ 0.5
9,U19G A20U U53G,≤ 0.5
10,A20G G50C,0.636
11,G9C C55G,0.542
12,G10C C24G C49G,≤ 0.5
13,A14G G25A,0.856
14,C24G C34G G52A,0.602
15,U2G A40U C46G,≤ 0.5
16,A15G A45C C61U,0.574
17,A14G C22A C29G C30G G48U,0.618
18,G9A G25A C61A,≤ 0.5
19,A36G G38C,0.719
20,G50C A70U,0.875
21,C4G U7C C27A A43U U59G,≤ 0.5

row,Variant,yeast fitness
1,C11A C46A,0.745
2,G9C G23A A40C C55G A65G,≤ 0.5
3,C5U A37C C46G C60U,≤ 0.5
4,G10C G12A A45C,0.539
5,U7G,0.983
6,G17U A21G C46U,0.588
7,C60U C66A,0.619
8,C27U G44C U59G,≤ 0.5
9,C30G A43G,0.589
10,C5A A15C U16A C31G C34U A69U,≤ 0.5
11,A15U A42C,0.787
12,C5U A37C A70C,0.631
13,A14U C33U,≤ 0.5
14,G18C C30U A45C A69U,≤ 0.5
15,U7A A15U U53C,≤ 0.5
16,C5U C29G G44A A57U,≤ 0.5
17,U2C C61G U64C,≤ 0.5
18,A36G C61U A70U,0.755
19,A20G C22G U47C U53G,≤ 0.5
20,U28A C29G G44C A65U,0.935
21,U7C C34A U59A,≤ 0.5

row,Variant,yeast fitness
1,U19C A45G,1
2,A37U A43C U47C C60G,≤ 0.5
3,C24G A42G A69U,≤ 0.5
4,A45C C55G C61U,≤ 0.5
5,G17C G23C A43U C49A C66U,0.634
6,C24U U47A C66U,≤ 0.5
7,C4U G18C A21G A57C,≤ 0.5
8,C11U U16C C27U C31A U35C C55G C66U,≤ 0.5
9,U2C G6A G23A C27U A45C U47C C60A,≤ 0.5
10,U2A C5U A21U C30G A70U,≤ 0.5
11,C11G C30G C34A A37C C46U,≤ 0.5
12,C11A A21C A37C A40C A69C,≤ 0.5
13,A20G A40U G58C,0.77
14,G9C A20C A45G C46G G50A,≤ 0.5
15,C30U C33A A43G,≤ 0.5
16,C11U C27G C29G C49U G63C,≤ 0.5
17,U7C A43C,0.88
18,A14C G18A C22G A57U,≤ 0.5
19,C11U U13A,0.832
20,A21U C62U,0.716

# Source: the RNAGym collection of RNA variant scans (doi:10.1126/science.aae0568)
